According to ChEMBL document CHEMBL1141882, “Synthesis and biological testing of purine derivatives as potential ATP-competitive kinase inhibitors” (J Med Chem, 2005):

Tests used:
[1] = target: Mitogen-activated protein kinase 8 (Homo sapiens) (UniProt P45983); test: Inhibition of human c-Jun N-terminal kinase-1 alpha-1 at 30 uM
Method in brief: (§1)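 Kinase activity assayed with ATP at 100 µM, deliberately higher than usual assay ATP levels because the inhibitors are assumed ATP-competitive. Results are reported as percent inhibition of each kinase.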

[2] = target: Mitogen-activated protein kinase 10 (Rattus norvegicus) (UniProt P49187); test: Inhibition of rat c-Jun N-terminal kinase-3 at 30 uM; method in brief: as §1
Chain of Mitogen-activated protein kinase 10 (Rattus norvegicus) (P49187 whole entry): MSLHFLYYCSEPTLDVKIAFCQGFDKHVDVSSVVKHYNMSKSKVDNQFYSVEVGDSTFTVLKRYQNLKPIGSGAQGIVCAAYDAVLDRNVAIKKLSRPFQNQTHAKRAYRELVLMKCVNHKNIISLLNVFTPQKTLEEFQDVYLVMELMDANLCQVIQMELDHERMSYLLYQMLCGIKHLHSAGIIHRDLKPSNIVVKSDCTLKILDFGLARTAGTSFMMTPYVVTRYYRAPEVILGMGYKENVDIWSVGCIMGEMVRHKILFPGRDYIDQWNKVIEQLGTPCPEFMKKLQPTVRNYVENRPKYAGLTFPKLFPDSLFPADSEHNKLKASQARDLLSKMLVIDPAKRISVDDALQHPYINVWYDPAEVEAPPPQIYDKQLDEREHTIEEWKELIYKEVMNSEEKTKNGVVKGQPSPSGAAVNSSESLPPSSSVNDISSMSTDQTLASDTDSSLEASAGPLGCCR

[3] = target: Protein kinase C alpha type (Homo sapiens) (UniProt P17252); test: Inhibition of human Protein kinase C alpha; design: concentration or dose not given beside the values; conditions: concentration not given here
[4] = target: cAMP-dependent protein kinase (PKA) (Homo sapiens) (UniProt P22694+P17612+P22612); test: Inhibition of human cAMP-dependent protein kinase (PKA); format: protein assay; design: concentration or dose not given beside the values; conditions: concentration not given here
[5] = target: Dual specificity mitogen-activated protein kinase kinase 1 (Homo sapiens) (UniProt Q02750); test: Inhibition of human Mitogen activated protein kinase kinase 1 (MEK1) at 30 uM; method in brief: as §1
Chain of Dual specificity mitogen-activated protein kinase kinase 1 (Homo sapiens) (Q02750 whole entry): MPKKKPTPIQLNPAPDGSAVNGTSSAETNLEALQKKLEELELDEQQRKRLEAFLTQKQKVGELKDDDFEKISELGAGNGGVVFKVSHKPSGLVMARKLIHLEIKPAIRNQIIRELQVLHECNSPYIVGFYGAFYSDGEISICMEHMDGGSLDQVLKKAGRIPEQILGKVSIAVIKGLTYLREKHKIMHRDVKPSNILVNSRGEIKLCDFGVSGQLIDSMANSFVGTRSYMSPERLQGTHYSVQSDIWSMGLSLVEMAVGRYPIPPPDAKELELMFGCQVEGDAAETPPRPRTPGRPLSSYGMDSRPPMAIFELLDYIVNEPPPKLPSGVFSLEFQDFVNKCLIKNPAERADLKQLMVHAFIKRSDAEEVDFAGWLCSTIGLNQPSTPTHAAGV

[6] = target: Ca2+/calmodulin-dependent protein kinase II (CaM kinase II) (Rattus norvegicus) (UniProt P11275+P08413+P15791+P11730); test: Inhibition of rat Calcium/calmodulin-dependent protein kinase type II at 30 uM; format: protein assay; method in brief: as §1
[7] = target: Glycogen synthase kinase-3 beta (Homo sapiens) (UniProt P49841); test: Inhibition of human Glycogen synthase kinase-3 beta at 30 uM; method in brief: as §1
Chain of Glycogen synthase kinase-3 beta (Homo sapiens) (P49841 whole entry, looked up): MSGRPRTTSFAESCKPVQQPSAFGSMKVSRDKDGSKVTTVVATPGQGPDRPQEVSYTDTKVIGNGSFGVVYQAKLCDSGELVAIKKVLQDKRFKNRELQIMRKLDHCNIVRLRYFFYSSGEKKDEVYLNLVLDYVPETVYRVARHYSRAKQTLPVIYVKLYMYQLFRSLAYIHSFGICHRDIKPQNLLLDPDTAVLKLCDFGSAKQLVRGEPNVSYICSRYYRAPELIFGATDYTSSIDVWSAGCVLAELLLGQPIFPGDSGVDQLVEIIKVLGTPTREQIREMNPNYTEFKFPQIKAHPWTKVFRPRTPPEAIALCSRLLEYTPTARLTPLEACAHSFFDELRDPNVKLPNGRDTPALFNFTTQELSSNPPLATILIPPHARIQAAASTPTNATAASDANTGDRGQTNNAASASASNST

[8] = target: Tyrosine-protein kinase Lck (Homo sapiens) (UniProt P06239); test: Inhibition of human lymphocyte protein tyrosine kinase Lck at 30 uM; method in brief: as §1
Chain of Tyrosine-protein kinase Lck (Homo sapiens) (P06239 2-509 limits assumed): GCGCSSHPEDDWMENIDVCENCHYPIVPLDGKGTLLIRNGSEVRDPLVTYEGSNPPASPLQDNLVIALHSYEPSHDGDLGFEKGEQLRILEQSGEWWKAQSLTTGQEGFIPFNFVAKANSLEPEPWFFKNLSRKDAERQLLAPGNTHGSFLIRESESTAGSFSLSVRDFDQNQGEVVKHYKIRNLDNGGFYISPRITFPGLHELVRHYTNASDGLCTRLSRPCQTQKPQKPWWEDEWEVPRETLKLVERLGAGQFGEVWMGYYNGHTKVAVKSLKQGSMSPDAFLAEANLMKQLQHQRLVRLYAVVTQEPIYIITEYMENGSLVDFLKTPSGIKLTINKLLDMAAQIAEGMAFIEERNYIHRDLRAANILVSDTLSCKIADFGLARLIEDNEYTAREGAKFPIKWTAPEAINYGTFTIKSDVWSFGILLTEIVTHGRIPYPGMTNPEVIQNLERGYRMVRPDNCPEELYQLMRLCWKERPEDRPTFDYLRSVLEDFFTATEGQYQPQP

[9] = target: Mitogen-activated protein kinase 1 (Homo sapiens) (UniProt P28482); test: Inhibition of human Mitogen-activated protein kinase 2 at 30 uM; method in brief: as §1
Target sequence in this assay (P28482 whole entry): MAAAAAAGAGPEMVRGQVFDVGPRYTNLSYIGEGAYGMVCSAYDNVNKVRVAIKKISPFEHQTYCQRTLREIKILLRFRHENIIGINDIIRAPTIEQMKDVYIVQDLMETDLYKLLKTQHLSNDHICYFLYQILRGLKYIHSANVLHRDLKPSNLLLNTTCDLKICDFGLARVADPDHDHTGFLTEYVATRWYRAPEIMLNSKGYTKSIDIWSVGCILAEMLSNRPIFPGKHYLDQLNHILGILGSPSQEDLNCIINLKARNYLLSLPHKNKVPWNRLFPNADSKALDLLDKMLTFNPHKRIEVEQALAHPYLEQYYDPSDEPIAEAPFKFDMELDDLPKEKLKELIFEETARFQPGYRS

[10] = target: Mitogen-activated protein kinase 14 (Homo sapiens) (UniProt Q16539); test: Inhibition of human stress-activated protein kinase-2 alpha (p38 MAP-kinase) at 30 uM; method in brief: as §1
Chain of Mitogen-activated protein kinase 14 (Homo sapiens) (Q16539 whole entry): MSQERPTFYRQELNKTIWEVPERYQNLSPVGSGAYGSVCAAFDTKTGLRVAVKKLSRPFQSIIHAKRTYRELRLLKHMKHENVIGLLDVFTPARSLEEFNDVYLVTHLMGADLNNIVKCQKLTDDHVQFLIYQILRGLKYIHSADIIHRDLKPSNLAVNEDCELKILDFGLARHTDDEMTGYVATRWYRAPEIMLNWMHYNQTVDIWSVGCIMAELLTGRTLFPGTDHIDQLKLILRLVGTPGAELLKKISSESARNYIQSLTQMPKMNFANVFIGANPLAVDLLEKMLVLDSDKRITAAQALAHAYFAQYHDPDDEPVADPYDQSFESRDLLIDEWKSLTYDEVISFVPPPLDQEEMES

[11] = target: RAC-alpha serine/threonine-protein kinase (Homo sapiens) (UniProt P31749); test: Inhibition of human Protein kinase B alpha at 30 uM; method in brief: as §1
Chain of RAC-alpha serine/threonine-protein kinase (Homo sapiens) (P31749 whole entry): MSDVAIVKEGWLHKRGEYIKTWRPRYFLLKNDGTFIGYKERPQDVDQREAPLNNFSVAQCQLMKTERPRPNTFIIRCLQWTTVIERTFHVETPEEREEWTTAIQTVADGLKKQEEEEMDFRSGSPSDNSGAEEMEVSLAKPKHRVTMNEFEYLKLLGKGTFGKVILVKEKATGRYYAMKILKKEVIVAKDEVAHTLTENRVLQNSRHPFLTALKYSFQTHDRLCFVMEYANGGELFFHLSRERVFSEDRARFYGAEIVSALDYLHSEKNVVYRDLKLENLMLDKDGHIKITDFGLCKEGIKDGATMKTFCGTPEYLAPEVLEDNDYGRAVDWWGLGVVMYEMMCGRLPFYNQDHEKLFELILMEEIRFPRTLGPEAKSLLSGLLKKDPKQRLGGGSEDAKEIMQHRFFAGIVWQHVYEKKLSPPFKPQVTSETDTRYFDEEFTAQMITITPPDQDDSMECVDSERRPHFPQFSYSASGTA

[12] = target: RAF proto-oncogene serine/threonine-protein kinase (Homo sapiens) (UniProt P04049); test: Inhibition of human RAF proto-oncogene serine/threonine-protein kinase at 30 uM; method in brief: as §1
Chain of RAF proto-oncogene serine/threonine-protein kinase (Homo sapiens) (P04049 whole entry): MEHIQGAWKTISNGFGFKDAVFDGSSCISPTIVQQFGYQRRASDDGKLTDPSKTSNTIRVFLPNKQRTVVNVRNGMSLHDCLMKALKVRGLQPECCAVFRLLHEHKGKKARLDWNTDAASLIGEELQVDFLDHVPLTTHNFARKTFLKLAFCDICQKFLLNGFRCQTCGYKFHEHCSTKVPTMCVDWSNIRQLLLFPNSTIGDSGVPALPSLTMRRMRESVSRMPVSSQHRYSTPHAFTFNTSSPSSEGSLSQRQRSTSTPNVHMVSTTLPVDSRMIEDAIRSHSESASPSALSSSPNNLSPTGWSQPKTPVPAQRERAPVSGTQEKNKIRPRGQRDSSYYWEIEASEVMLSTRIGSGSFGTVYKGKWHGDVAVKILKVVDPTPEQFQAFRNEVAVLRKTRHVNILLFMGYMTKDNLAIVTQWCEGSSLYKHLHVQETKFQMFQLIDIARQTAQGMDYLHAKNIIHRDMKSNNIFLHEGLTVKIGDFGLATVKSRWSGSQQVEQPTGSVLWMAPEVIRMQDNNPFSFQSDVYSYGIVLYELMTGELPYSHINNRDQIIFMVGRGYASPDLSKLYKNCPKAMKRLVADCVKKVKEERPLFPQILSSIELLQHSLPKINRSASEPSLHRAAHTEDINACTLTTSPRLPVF

[13] = target: Rho-associated protein kinase 2 (Homo sapiens) (UniProt O75116); test: Inhibition of human Rho-dependent protein kinase-II at 30 uM
[14] = target: Mitogen-activated protein kinase 9 (Homo sapiens) (UniProt P45984); test: Inhibition of human c-Jun N-terminal kinase-2 alpha-2 at 30 uM; method in brief: as §1
[15] = target: Mitogen-activated protein kinase 1 (Homo sapiens) (UniProt P28482); test: Inhibition of human Mitogen-activated protein kinase 1 at 30 uM

Chain of Mitogen-activated protein kinase 8 (Homo sapiens) (P45983 whole entry): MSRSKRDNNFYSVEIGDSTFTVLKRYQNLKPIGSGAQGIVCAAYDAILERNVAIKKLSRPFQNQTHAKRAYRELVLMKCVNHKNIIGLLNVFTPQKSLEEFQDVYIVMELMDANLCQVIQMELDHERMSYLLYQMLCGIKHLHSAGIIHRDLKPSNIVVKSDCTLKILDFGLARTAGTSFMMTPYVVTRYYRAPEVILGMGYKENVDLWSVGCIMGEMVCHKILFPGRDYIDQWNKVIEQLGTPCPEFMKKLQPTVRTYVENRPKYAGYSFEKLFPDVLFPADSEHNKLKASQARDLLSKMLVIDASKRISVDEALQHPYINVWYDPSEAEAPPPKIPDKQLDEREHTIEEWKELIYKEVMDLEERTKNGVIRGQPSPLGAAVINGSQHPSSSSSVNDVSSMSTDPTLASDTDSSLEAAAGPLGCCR

Row | SMILES | inhibition [1] [%] | inhibition [2] [%] | inhibition [3] [%] | inhibition [4] [%] | inhibition [5] [%] | inhibition [6] [%] | inhibition [7] [%] | inhibition [8] [%] | inhibition [9] [%] | inhibition [10] [%] | inhibition [11] [%] | inhibition [12] [%] | inhibition [13] [%] | inhibition [14] [%] | inhibition [15] [%]
1 | c1ccc(Sc2ncnc3[nH]cnc23)cc1 | 0 | 0 | 3 | 8 | 0 | 0 | 1 | 5 | 13 | 54 | 0 | 6 | 33 | 0 | 
2 | Cn1c(-c2ccccc2)nc2c(Sc3ccccc3)ncnc21 | 0 | 12 | 13 | 3 | 4 | 1 | 0 | 5 | 0 | 44 | 42 | 12 | 1 | 0 | 
3 | c1ccc(CSc2ncnc3[nH]cnc23)cc1 | 1 | 7 | 11 | 13 | 7 | 0 | 35 | 22 | 12 | 50 | 4 | 53 | 28 | 0 | 
4 | Cn1cnc2c(Nc3ccc(F)cc3)ncnc21 | 5 | 19 | 11 | 0 | 8 | 8 | 14 | 9 | 57 | 13 | 0 | 27 | 7 | 6 | 
5 | Fc1ccc(Sc2ncnc3[nH]cnc23)cc1 | 0 | 8 | 9 | 10 | 2 | 0 | 0 | 13 | 12 | 72 | 0 | 29 | 37 | 1 | 
6 | Cn1c(-c2ccc(S(C)(=O)=O)cc2)nc2c(Sc3ccc(F)cc3)ncnc21 | 0 | 5 | 7 | 3 | 0 | 0 | 0 | 10 | 0 | 19 | 4 | 6 | 0 | 2 | 
7 | Fc1ccc(C[n+]2c[nH]c3ncncc32)cc1 | 0 | 12 | 15 | 0 | 0 | 5 | 10 | 13 | 4 | 5 | 8 | 7 | 4 | 0 | 
8 | Fc1ccc(Cn2cnc3ncnc(Cl)c32)cc1 | 6 | 21 | 13 | 0 | 4 | 8 | 0 | 0 | 1 | 17 | 0 | 20 | 7 | 9 | 
9 | c1ccc(Oc2ncnc3[nH]cnc23)cc1 | 1 | 0 | 8 | 11 | 1 | 0 | 0 | 11 | 6 | 12 | 0 | 3 | 16 | 1 | 
10 | Nc1ncnc2c1ncn2Cc1ccccc1 | 1 | 17 | 2 | 1 | 7 | 0 | 7 | 19 | 11 | 7 | 0 | 25 | 5 | 0 | 
11 | Cn1cnc2c(SCc3ccccc3)ncnc21 | 1 | 5 | 13 | 0 | 6 | 0 | 10 | 6 | 0 | 22 | 4 | 12 | 1 | 7 | 
12 | Fc1ccc(Nc2[nH]cnc3ncnc2-3)cc1 | 13 | 10 | 17 | 40 | 34 | 2 | 0 | 42 | 48 | 30 | 18 | 24 | 52 | 0 | 
13 | Cn1c(-c2ccccc2)nc2c(Sc3ccc(F)cc3)ncnc21 | 2 | 16 | 17 | 3 | 7 | 8 | 22 | 20 | 1 | 29 | 29 | 14 | 9 | 0 | 
14 | Cn1cnc2c(Sc3ccc(F)cc3)ncnc21 | 10 | 9 | 7 | 1 | 6 | 5 | 0 | 2 | 12 | 38 | 0 | 12 | 6 | 10 | 
15 | c1ccc(-[n+]2c[nH]c3ncncc32)cc1 | 0 | 3 | 4 | 0 | 0 | 0 | 4 | 2 | 0 | 0 | 0 | 0 | 0 | 0 | 
16 | c1ccc(Nc2ncnc3[nH]cnc23)cc1 | 0 | 11 | 6 | 32 | 19 | 0 | 13 | 39 | 33 | 34 | 14 | 19 | 48 | 0 | 22
17 | Cn1cnc2c(-c3ccc(F)cc3)ncnc21 | 5 | 14 | 8 | 0 | 1 | 12 | 3 | 5 | 0 | 16 | 0 | 9 | 10 | 3 | 
18 | COc1ncnc2ncn(Cc3ccc(F)cc3)c12 | 0 | 30 | 7 | 7 | 3 | 2 | 5 | 0 | 3 | 8 | 0 | 9 | 1 | 0 | 
19 | Cn1c(-c2ccc(S(C)(=O)=O)cc2)nc2c(Sc3ccccc3)ncnc21 | 1 | 7 | 18 | 11 | 4 | 8 | 0 | 16 | 3 | 36 | 14 | 10 | 5 | 8 | 
20 | Clc1ncnc2ncn(Cc3ccccc3)c12 | 0 | 11 | 12 | 0 | 0 | 0 | 9 | 0 | 1 | 7 | 0 | 12 | 6 | 1 | 
